ChEMBL document CHEMBL1149694, “5-(3-Cyclopentyl-2-thioxo-2,3-dihydro-1H-benzimidazol-5-yl)-1-methyl-1H-pyrrole-2-carbonitrile: A novel, highly potent, selective, and orally active non-steroidal progesterone receptor agonist” (Bioorg Med Chem, 2007)
Calls of active or inactive are those of the source. The rule behind the calls is not given here.

Experiments:
Progesterone receptor [1] = biological target: T1, Progesterone receptor (Homo sapiens, UniProt P06401); test: (§1) Agonist activity at progesterone receptor expressed in T47D cells by alkaline phosphatase assay; type: functional, cell-based
T1 sequence (P06401 whole entry): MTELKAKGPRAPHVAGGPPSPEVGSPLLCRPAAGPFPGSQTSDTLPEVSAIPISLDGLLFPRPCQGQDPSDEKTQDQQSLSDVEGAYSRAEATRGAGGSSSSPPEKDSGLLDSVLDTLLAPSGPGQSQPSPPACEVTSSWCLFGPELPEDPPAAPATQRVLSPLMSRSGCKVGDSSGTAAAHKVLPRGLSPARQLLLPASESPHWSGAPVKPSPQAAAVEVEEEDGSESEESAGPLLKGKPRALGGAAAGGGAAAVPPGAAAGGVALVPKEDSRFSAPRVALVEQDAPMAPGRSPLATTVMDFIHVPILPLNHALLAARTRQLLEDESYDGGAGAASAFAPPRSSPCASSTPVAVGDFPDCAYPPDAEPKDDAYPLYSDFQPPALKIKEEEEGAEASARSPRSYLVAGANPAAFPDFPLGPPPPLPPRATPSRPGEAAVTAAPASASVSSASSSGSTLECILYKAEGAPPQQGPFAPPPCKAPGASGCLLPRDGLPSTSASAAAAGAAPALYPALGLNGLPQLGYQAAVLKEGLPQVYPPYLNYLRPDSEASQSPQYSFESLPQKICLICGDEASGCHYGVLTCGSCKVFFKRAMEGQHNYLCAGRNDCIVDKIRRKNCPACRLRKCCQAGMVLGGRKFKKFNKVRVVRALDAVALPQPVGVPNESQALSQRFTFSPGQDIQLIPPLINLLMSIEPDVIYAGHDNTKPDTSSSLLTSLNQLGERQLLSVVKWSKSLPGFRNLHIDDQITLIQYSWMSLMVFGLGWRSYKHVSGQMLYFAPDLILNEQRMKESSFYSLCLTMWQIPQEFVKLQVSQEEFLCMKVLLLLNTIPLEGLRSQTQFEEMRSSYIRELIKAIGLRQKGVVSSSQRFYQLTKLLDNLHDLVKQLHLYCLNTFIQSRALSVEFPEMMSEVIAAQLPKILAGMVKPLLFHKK
Procedure, shortened: (§2)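 Human T47D breast carcinoma cells; alkaline phosphatase activity measured. EC50 is the concentration giving 50% effect; efficacy shown in parentheses. Average of at least duplicate determinations.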

[2] = biological target: T2, Progesterone receptor (Homo sapiens) (UniProt P06401); test: (§3) Antagonist activity at progesterone receptor expressed in T47D cells assessed as inhibition of progesterone-induced alkaline phosphatase activity; type: functional, cell-based; details: for inhibition: concentration not given here
T2 sequence (whole entry): T1 sequence (P06401 whole entry)
Procedure, shortened: (§4)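 Human T47D breast carcinoma cells stimulated with 1 nM progesterone; compound inhibition of induced alkaline phosphatase activity. IC50 is 50% inhibition. Average of at least duplicate determinations.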

[3] = biological target: T2, Progesterone receptor (Homo sapiens); test: Agonist activity at progesterone receptor expressed in T47D cells relative to progesterone; type: functional, cell-based
Procedure, shortened: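 Human T47D breast carcinoma cells; agonist mode; read-out is alkaline phosphatase activity; values are the average of at least duplicate determinations.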

[4] = biological target: T2, Progesterone receptor (Homo sapiens); test: as §1; type: functional, cell-based; procedure, shortened: as §2
Progesterone receptor [5] = biological target: T1, Progesterone receptor; test: as §3; type: functional, cell-based; procedure, shortened: as §4
[6] = Clearance in rat at 1 mg/kg, iv; type: ADME, organism-based; design: dose 1 mg/kg, route intravenous; details: in vivo
Procedure, shortened: (§5)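 Female rats, single dose of 1 mg/kg given as IV bolus or orally. AUC0–∞, clearance, volume of distribution and terminal half-life taken from the IV arm. Oral exposure gives AUC0–∞; bioavailability from oral versus IV exposure.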

Glucocorticoid receptor [7] = biological target: T3, Glucocorticoid receptor (Homo sapiens, UniProt P04150); test: Antagonist activity at glucocorticoid receptor expressed in L929 cells by HRE-tk luciferase assay
T3 sequence (P04150 whole entry): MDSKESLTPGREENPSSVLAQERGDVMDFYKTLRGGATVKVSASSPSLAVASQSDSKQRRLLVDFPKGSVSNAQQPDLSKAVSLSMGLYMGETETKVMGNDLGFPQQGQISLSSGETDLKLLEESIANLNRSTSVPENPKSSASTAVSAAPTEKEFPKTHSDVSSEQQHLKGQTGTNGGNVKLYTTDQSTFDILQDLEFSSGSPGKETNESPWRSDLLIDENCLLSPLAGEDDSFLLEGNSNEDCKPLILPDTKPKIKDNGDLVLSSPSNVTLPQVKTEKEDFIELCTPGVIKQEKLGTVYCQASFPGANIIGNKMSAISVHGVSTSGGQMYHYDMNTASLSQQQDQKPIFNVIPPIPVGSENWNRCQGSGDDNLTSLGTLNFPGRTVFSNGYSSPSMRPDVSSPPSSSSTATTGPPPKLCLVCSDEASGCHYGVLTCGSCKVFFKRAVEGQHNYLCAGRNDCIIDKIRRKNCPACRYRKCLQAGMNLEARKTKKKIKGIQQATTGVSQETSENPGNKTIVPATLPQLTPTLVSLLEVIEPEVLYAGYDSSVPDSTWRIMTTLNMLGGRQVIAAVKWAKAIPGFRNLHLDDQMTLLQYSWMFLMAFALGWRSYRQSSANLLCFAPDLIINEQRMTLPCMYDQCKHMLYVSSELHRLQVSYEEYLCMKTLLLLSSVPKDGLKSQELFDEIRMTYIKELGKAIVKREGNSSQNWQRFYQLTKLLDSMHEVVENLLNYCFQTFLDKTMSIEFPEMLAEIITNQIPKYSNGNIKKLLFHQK

Glucocorticoid receptor [8] = biological target: T3, Glucocorticoid receptor; test: Agonist activity at glucocorticoid receptor expressed in L929 cells by HRE-tk luciferase assay
[9] = Bioavailability in rat at 1 mg/kg, po; type: ADME, organism-based; details: in vivo; procedure, shortened: as §5
[10] = AUC (0 to infinity) in rat at 1 mg/kg, iv; type: ADME, organism-based; design: time infinity, dose 1 mg/kg, route intravenous; details: plasma; procedure, shortened: as §5
[11] = Volume of distribution in rat at 1 mg/kg, iv; type: ADME, organism-based; design: dose 1 mg/kg, route intravenous; details: in vivo; procedure, shortened: as §5
Androgen receptor [12] = biological target: T4, Androgen receptor (Homo sapiens, UniProt P10275); test: Antagonist activity at androgen receptor expressed in mouse fibroblast L929 cells by HRE-tk luciferase assay
T4 sequence (P10275 whole entry): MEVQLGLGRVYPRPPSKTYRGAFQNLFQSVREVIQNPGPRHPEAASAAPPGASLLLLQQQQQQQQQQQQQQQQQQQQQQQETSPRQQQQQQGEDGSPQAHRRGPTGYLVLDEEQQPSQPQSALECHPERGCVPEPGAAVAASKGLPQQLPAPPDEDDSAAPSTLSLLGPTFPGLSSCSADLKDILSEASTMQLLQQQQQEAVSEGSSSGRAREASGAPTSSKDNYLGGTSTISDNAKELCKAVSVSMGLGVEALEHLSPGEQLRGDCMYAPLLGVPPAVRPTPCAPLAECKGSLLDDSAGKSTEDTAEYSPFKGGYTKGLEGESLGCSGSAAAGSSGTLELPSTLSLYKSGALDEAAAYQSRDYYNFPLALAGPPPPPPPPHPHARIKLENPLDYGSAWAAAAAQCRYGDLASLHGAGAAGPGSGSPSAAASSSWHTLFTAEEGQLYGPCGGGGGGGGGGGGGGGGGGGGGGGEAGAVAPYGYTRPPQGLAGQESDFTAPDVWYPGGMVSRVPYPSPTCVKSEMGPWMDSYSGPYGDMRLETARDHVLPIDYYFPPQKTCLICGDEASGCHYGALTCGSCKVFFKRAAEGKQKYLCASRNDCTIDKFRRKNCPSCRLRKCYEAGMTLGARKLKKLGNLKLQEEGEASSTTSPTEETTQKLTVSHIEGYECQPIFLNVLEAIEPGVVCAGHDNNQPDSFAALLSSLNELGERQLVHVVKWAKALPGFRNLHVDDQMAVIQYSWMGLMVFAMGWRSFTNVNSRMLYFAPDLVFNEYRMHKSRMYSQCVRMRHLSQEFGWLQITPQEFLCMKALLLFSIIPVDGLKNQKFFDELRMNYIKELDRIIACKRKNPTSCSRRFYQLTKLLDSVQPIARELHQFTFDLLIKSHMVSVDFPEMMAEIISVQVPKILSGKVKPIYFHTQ

Androgen receptor [13] = biological target: T4, Androgen receptor; test: Agonist activity at androgen receptor expressed in mouse fibroblast L929 cells by HRE-tk luciferase assay
Rattus norvegicus [14] = test: Effect on estrogen-induced synthesis of complement component C3 in po dosed Sprague-Dawley rat uterus epithelial cells; type: functional; details: Epithelial cell
Procedure, shortened: (§6)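 Adult ovariectomized Sprague–Dawley rats (60-day-old, surgery at least 8 days before dosing), groups of six, acclimated at least 72 h. Compound given once daily for 2 days, by sc injection or oral gavage, in 10% ethanol/corn oil. Ethinyl estradiol given orally on day 2. Uteri taken about 24 h later. C3 mRNA measured by Northern blot, normalized to 28S rRNA. Log-transformed ratios; Huber M-estimator.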

[15] = AUC (0 to infinity) in rat at 1 mg/kg, po; type: ADME, organism-based; design: time infinity, dose 1 mg/kg, route oral; details: plasma; procedure, shortened: as §5
Progesterone receptor [16] = biological target: T1, Progesterone receptor; test: Binding affinity to cytosolic PR in T47D cells by competition binding assay; type: cell-based
Rattus norvegicus [17] = test: Effect on uterine decidualization in po dosed ovariectomized Sprague-Dawley rat after 7 days; type: organism-based; details: 168 h
Procedure, shortened: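 Ovariectomized mature Sprague–Dawley rats (~60-day-old, 230 g), groups of 4–5, dosed once daily for 7 days by gavage. Half-log dose steps. One uterine horn decidually stimulated; the contralateral horn is the control. Horns weighed about 24 h after the last dose. D-horn/C-horn ratio log-transformed; Huber M-estimator; ANOVA and nonlinear dose–response fitting.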

[18] = Terminal half life in rat at 1 mg/kg, iv; type: ADME, organism-based; design: dose 1 mg/kg, route intravenous; details: in vivo; procedure, shortened: as §5
Cynomolgus monkey = test: Inhibition of ovulation-induced progesterone levels in po dosed cynamologous monkey; type: functional, Macaca fascicularis
Procedure, shortened: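 Cynomolgus monkeys dosed orally once daily from day 2 to 28 of the menstrual cycle; vehicle 2% Tween 80/0.5% methylcellulose. Serum progesterone sampled three times weekly until the next menses. Ovulation inferred from the progesterone pattern.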

Rattus norvegicus [19] = test: Effect on estrogen-induced synthesis of complement component C3 in sc dosed Sprague-Dawley rat uterus epithelial cells; type: functional, Epithelial cell; procedure, shortened: as §6

| Compound | EC50 (Progesterone receptor [1]) [nM] | Activity [2] | Efficacy [3] [%] | other results |
| --- | --- | --- | --- | --- |
| CCC(CC)n1c(=S)[nH]c2ccc(-c3ccc(C#N)n3C)cc21 | 1 | inactive | 70 | – |
| CCC(CC)n1c(=S)[nH]c2ccc(-c3ccc(F)c(Cl)c3)cc21 | – | – | – | Activity [4]: inactive; IC50 (Progesterone receptor [5]): 33.7 nM; inhibition [2]: 60% |
| Cn1c(C#N)ccc1-c1ccc2[nH]c(=S)n(C3CCCC3)c2c1 | 0.1 | inactive | 75 | clearance [6]: 25 mL/min/kg; IC50 (Glucocorticoid receptor [7]): 99 nM; EC50 (Glucocorticoid receptor [8]): > 10000 nM; bioavailability [9]: 71%; AUC(0-inf) [10]: 680 ng·h/mL; Vd [11]: 7.6 L/kg; IC50 (Androgen receptor [12]): 1000 nM; EC50 (Androgen receptor [13]): > 10000 nM; ED50 (Rattus norvegicus [14]): 0.003 mg/kg; AUC(0-inf) [15]: 480 ng·h/mL; IC50 (Progesterone receptor [16]): 0.4 nM; ED50 (Rattus norvegicus [17]): 0.02 mg/kg; half-life [18]: 4.4 h; ED100 (Cynomolgus monkey): 0.03 mg/kg |
| CC(=O)O[C@]1(C(C)=O)CC[C@H]2[C@@H]3C[C@H](C)C4=CC(=O)CC[C@]4(C)[C@H]3CC[C@@]21C [MEDROXYPROGESTERONE ACETATE] | – | inactive | – | ED5 (Rattus norvegicus [19]): 0.03 mg/kg |
| CCC(CC)n1c(=O)[nH]c2ccc(-c3ccc(C#N)n3C)cc21 | > 3000 | – | – | IC50 (Progesterone receptor [5]): 11.7 nM |
| CC(=O)[C@H]1CC[C@H]2[C@@H]3CCC4=CC(=O)CC[C@]4(C)[C@H]3CC[C@]12C [PROGESTERONE] | – | inactive | – | – |
| Fc1ccc(-c2ccc3[nH]c(=S)n(C4CCCC4)c3c2)cc1Cl | 49.3 | inactive | 55 | – |
| Cn1c(C#N)ccc1-c1ccc2[nH]c(=O)n(C3CCCC3)c2c1 | > 3000 | – | – | IC50 (Progesterone receptor [16]): 26.2 nM |
| Cn1c(C#N)ccc1-c1ccc2[nH]c(=O)n(C3CCC3)c2c1 | > 3000 | – | – | – |
| N#Cc1cc(F)cc(-c2ccc3[nH]c(=S)n(C4CCC4)c3c2)c1 | 2.7 | inactive | 60 | – |
| Cn1c(C#N)ccc1-c1ccc2c(c1)C(C)(C)OC(=S)N2 [TANAPROGET] | – | – | – | ED100 (Cynomolgus monkey): 0.01 mg/kg |
| CCC(CC)n1c(=S)[nH]c2ccc(-c3cc(F)cc(C#N)c3)cc21 | 270 | – | 70 | IC50 (Progesterone receptor [5]): 3.6 nM; inhibition [2]: 50% |
| Cn1c(C#N)ccc1-c1ccc2[nH]c(=S)n(C3CCC3)c2c1 | 0.5 | inactive | 70 | – |
| Fc1ccc(-c2ccc3[nH]c(=S)n(C4CCCC4)c3c2)cc1F | 62.5 | inactive | 75 | – |
